One assay has as its system KB (epidermal carcinoma). The experiment in a line: Cytotoxicity, WST-8 cell viability. Format: cell-based, human. As to conditions: read-out: Cancer cell lines IC50 KB; 48 h incubation, mean ± SD (n = 3). The essentials: (§1)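 Cells were seeded at 10,000 cells/well and grown for 24 h. Test compounds were dissolved in DMSO, diluted in medium and added at 80, 40, 20 and 10 µM. Cells were then incubated for 48 h. Viability was read with WST-8 plus 1-methoxy PMS as formazan absorbance at 450 nm. Controls were doxorubicin (positive) and 0.25% DMSO (vehicle). IC50 came from concentration-response curves, mean ± SD (n = 3).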
A general note: Tetrazolium assays rely on reduction of a dye to a coloured formazan, in cell work by metabolically active cells.

Assay [1] concerns BT-549 (breast carcinoma). The assay can be described thus: Cytotoxicity, WST-8 cell viability. The assay is classed as cell-based, human. The settings on record: read-out: Cancer cell lines IC50 BT-549; 48 h incubation, mean ± SD (n = 3). In outline: as §1
The subject of assay [2] is SK-OV-3 (ovarian carcinoma). The assay can be described thus: Cytotoxicity, WST-8 cell viability. The settings on record: read-out: Cancer cell lines IC50 SK-OV-3; 48 h incubation, mean ± SD (n = 3). Format: cell-based, human. In outline:
as §1

The next assay relates to LLC-PK1 kidney cells. The experiment in a line: Cytotoxicity, WST-8 cell viability, non-cancer kidney cells. The assay is classed as cell-based. The settings on record: read-out: Kidney cells IC50 LLC-PK1; 48 h incubation, mean ± SD (n = 3). In outline:
as §1

A further assay relates to SK-MEL (melanoma). The experiment in a line: Cytotoxicity, WST-8 cell viability. The assay is classed as cell-based, human. As to conditions: read-out: Cancer cell lines IC50 SK-MEL; 48 h incubation, mean ± SD (n = 3). In outline: as §1
The next assay has as its target T1, hHDAC6 (Homo sapiens, UniProt Q9UBN7).
T1 sequence (Q9UBN7 1-1215): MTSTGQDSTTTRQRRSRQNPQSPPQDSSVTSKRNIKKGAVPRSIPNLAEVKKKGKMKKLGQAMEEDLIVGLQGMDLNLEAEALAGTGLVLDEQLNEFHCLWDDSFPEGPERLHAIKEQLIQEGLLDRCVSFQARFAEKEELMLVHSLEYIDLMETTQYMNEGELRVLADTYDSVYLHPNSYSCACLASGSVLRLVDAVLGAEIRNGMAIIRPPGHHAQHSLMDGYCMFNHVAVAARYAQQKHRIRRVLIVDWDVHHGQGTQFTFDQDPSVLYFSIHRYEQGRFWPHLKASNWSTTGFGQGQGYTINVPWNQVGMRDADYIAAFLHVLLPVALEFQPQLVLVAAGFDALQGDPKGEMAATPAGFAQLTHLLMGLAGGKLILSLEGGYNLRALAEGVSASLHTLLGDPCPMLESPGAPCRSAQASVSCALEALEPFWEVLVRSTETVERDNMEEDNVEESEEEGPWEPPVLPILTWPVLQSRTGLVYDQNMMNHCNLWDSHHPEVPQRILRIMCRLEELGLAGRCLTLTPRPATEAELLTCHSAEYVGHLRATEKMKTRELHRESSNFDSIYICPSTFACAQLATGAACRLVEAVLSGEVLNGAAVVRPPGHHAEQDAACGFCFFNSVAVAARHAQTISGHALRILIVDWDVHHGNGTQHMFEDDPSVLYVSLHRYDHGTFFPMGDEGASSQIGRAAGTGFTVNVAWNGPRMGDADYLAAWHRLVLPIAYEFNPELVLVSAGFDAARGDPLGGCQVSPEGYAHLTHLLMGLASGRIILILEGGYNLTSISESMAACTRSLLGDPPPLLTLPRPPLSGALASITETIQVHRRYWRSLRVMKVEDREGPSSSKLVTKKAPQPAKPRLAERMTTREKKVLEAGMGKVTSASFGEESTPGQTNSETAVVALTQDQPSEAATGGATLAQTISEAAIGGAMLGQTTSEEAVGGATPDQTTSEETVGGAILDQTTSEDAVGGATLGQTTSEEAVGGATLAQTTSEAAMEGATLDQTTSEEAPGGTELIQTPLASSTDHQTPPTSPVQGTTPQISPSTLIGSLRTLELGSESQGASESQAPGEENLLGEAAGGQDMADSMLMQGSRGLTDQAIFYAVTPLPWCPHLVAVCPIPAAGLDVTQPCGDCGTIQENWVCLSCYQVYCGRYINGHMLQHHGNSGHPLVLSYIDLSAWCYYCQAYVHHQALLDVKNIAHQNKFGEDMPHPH
The experiment in a line: biochemical. As to conditions: read-out: hHDAC6 IC50; recombinant human HDAC6.

The next assay has as its target T2, hHDAC8 (Homo sapiens, UniProt Q9BY41).
T2 sequence (Q9BY41 1-377): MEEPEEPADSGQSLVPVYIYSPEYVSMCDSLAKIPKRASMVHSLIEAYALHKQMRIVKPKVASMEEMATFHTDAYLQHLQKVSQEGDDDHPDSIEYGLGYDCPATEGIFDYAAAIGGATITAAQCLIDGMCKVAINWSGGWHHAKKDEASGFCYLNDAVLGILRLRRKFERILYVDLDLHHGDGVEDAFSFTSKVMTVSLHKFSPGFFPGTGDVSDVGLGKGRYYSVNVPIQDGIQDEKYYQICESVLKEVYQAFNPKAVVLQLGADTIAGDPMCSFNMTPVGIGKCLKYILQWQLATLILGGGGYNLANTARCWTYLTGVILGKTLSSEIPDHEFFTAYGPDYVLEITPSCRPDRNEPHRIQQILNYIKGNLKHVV
The experiment in a line: biochemical. The assay is classed as biochemical.

The next assay deals with T3, drHDAC10 (Danio rerio, UniProt F1QCV2).
T3 sequence (F1QCV2 1-675): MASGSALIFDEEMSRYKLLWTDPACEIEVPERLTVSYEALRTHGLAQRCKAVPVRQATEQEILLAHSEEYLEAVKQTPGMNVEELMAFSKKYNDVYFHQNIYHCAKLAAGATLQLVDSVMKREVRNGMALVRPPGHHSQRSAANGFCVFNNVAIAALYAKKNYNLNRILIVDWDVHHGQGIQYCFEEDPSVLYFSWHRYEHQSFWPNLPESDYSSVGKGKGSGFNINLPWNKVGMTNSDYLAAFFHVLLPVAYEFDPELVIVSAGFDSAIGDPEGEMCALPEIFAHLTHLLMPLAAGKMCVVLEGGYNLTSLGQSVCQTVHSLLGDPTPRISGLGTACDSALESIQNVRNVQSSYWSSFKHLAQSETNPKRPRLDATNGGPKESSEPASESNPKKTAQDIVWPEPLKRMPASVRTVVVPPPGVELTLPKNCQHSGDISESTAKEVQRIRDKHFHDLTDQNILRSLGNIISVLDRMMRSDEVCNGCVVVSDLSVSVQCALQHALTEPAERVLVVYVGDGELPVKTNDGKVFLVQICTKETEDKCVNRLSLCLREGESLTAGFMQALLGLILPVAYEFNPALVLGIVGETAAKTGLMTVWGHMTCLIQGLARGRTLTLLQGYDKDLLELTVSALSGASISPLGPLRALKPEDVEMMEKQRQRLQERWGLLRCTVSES
The experiment in a line: Enzymatic in vitro HDAC10 inhibition assay. Format: biochemical, zebrafish. The essentials:
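Recombinant wild-type drHDAC10 (5 nM final) was preincubated 5 min with test compound at various concentrations in 20 mM HEPES pH 7.4 with 0.5 mg/mL BSA. The reaction was started with 50 µM Ac-spermidine-AMC and incubated 25 min at 25 °C. A stop solution containing 16 mM NDA derivatized the released primary amine. Fluorescence was read at λex 330 nm and λem 390 nm.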

The target in a further assay is hHDAC1 (Homo sapiens, UniProt Q13547). The assay can be described thus: biochemical. Format: biochemical.
Sequence of hHDAC1 (Q13547 whole entry): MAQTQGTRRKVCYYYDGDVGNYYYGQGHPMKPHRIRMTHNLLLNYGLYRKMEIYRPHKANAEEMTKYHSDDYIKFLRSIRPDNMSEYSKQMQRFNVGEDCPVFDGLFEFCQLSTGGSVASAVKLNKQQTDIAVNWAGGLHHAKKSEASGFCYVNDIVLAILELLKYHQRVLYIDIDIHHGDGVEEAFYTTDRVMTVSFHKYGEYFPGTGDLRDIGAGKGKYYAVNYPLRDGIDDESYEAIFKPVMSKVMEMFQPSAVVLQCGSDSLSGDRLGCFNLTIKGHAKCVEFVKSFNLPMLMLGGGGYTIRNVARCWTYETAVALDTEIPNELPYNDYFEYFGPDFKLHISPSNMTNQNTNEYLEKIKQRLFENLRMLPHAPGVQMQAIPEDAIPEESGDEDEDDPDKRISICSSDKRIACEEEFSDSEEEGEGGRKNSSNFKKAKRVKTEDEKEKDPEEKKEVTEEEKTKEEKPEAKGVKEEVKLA
The subject of the next assay is Vero kidney cells. The experiment in a line: Cytotoxicity, WST-8 cell viability, non-cancer kidney cells. The assay is classed as cell-based. As to conditions: read-out: Kidney cells IC50 Vero; 48 h incubation, mean ± SD (n = 3). The essentials:
as §1

Experimental findings from publication PMC12475083 (Scientific Reports, 2025) are described below.

`Cc1ccc(S(=O)(=O)n2cc(CNCc3ccc(C(=O)NO)cc3)c3ccccc32)cc1` [Compound 2c, N-hydroxy-4-((((1-tosyl-1H-indol-3-yl)methyl)amino)methyl) benzamide]: the IC50 with KB (epidermal carcinoma) amounted to 20.2 ± 0.32 µM; in assay [1] it was 16.5 ± 0.32 µM; in assay [2] it was 21.4 ± 1.89 µM; in the assay on LLC-PK1 kidney cells it was 16.6 ± 3.93 µM; with SK-MEL (melanoma), 15.1 ± 0.94 µM; on hHDAC6, 0.051 ± 0.005 µM. For the same molecule, the IC50 at drHDAC10 (read-out: IC50 drHDAC10 ± SD, zebrafish HDAC10, recombinant wild type) is 0.0045 ± 0.0003 µM; in the assay on Vero kidney cells it was 21.4 ± 1.27 µM. On hHDAC8 (inhibitor at 1 µM), the “hHDAC8 % @1 µM” value turned out to be 65.1%. The “hHDAC8 % @10 µM” value on hHDAC8 (inhibitor at 10 µM) worked out at 97.3%. Besides, on drHDAC10 (tosyl analogue vs compound 2a), the “reduction in HDAC10 inhibitory activity compared to compound 2a” value is roughly 10 fold. For the same molecule, the “hHDAC1 % @1 µM” value at hHDAC1 (inhibitor at 1 µM) is listed as 22.2%. Also, on hHDAC1 (inhibitor at 10 µM), the “hHDAC1 % @10 µM” value worked out at 72.8%.

The IC50 is the midpoint of a concentration-inhibition curve.
